ChEMBL document CHEMBL1159100, “Synthesis and antibacterial activity of benzyl-[3-(benzylamino-methyl)-cyclohexylmethyl]-amine derivatives” (Bioorg Med Chem Lett, 2010)
In brackets after ≈: the same amount, converted by molar mass.

Legend:
[1] = Toxicity in human RBC assessed as hemolytic activity at 512 ug/ml; type: cell-based, Erythrocyte; settings: red blood cells (RBC), read-out: Activity
Method in brief: (§1)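 Fresh human erythrocytes, 4% v/v in 35 mM phosphate buffer with 150 mM NaCl, incubated with test sample 1 h at 37 °C. After centrifugation, supernatant absorbance read at 414 nm. 0.1% Triton X-100 lysis taken as 100% hemolysis. Tested at concentrations up to 512 µg/mL.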

Escherichia coli = experiment: Antimicrobial activity against Escherichia coli after 24 hrs by microdilution assay; type: functional
Method in brief: (§2)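 NCCLS broth microdilution, final 100 µL. Bacteria grown in standard media to exponential phase. Compounds in 5% DMSO serially diluted; ~2–5 × 10^5 cells per well, 37 °C, 24 h, shaking 200 rpm. Growth read spectrophotometrically; percent survival relative to a drug-free 5% DMSO growth control; medium-only sterility control. MIC derived from survival data.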

Staphylococcus aureus = experiment: Antimicrobial activity against Staphylococcus aureus after 24 hrs by microdilution assay; type: functional; method in brief: as §2
Pseudomonas aeruginosa = experiment: Antimicrobial activity against Pseudomonas aeruginosa after 24 hrs by microdilution assay; type: functional; method in brief: as §2
[2] = system: Staphylococcus epidermidis; experiment: Antimicrobial activity against Staphylococcus epidermidis after 24 hrs by microdilution assay; type: functional; method in brief: as §2
[3] = Toxicity in human RBC up to 512 ug/ml; type: cell-based; settings: erythrocyte; method in brief: as §1

| SMILES | MIC (Escherichia coli) [µg/mL] | MIC (Staphylococcus aureus) [µg/mL] | MIC (Pseudomonas aeruginosa) [µg/mL] | MIC [2] [µg/mL] | hemolysis at 512 ug/ml [1] [%] | Activity [3] |
| --- | --- | --- | --- | --- | --- | --- |
| Cc1cc(C)cc(CNCC2CCCC(CNCc3cc(C)cc(C)c3)C2)c1 (configuration not stated) | > 250 | > 250 | 1 (≈ 2.64 µM) | 0.25 (≈ 0.66 µM) | – | Non-toxic |
| Cc1ccc(C)c(CNCC2CCCC(CNCc3cc(C)ccc3C)C2)c1 (configuration not stated) | > 250 | > 250 | > 250 | > 250 | – | – |
| Cc1ccc(CNCC2CCCC(CNCc3ccc(C)cc3C)C2)c(C)c1 (configuration not stated) | > 250 | > 250 | > 250 | > 250 | – | – |
| Fc1ccc(CNCC2CCCC(CNCc3ccc(F)cc3)C2)cc1 (configuration not stated) | > 250 | > 250 | > 250 | > 250 | – | – |
| Fc1cccc(CNCC2CCCC(CNCc3cccc(F)c3)C2)c1 (configuration not stated) | > 250 | > 250 | > 250 | > 250 | – | – |
| O=[N+]([O-])c1cccc(CNCC2CCCC(CNCc3cccc([N+](=O)[O-])c3)C2)c1 (configuration not stated) | > 250 | 0.02 (≈ 0.0485 µM) | > 250 | > 250 | – | – |
| CCc1ccc(CNCC2CCCC(CNCc3ccc(CC)cc3)C2)cc1 (configuration not stated) | > 250 | > 250 | 0.125 (≈ 0.33 µM) | 0.25 (≈ 0.66 µM) | 0.5 | – |
| CC(C)c1ccc(CNCC2CCCC(CNCc3ccc(C(C)C)cc3)C2)cc1 (configuration not stated) | > 250 | > 250 | 0.125 (≈ 0.307 µM) | 0.125 (≈ 0.307 µM) | 4 | – |
| Brc1cccc(CNCC2CCCC(CNCc3cccc(Br)c3)C2)c1 (configuration not stated) | > 250 | > 250 | 0.125 (≈ 0.26 µM) | 0.125 (≈ 0.26 µM) | – | Non-toxic |
| Brc1ccc(CNCC2CCCC(CNCc3ccc(Br)cc3)C2)cc1 (configuration not stated) | > 250 | > 250 | 0.032 (≈ 0.0666 µM) | 0.125 (≈ 0.26 µM) | – | Non-toxic |
| Clc1cccc(Cl)c1CNCC1CCCC(CNCc2c(Cl)cccc2Cl)C1 (configuration not stated) | > 250 | > 250 | > 250 | > 250 | – | Non-toxic |
| Cc1ccccc1CNCC1CCCC(CNCc2ccccc2C)C1 (configuration not stated) | > 250 | > 250 | > 250 | > 250 | – | Non-toxic |

More lines, main results first:

| MIC (Escherichia coli) [µg/mL] | MIC (Staphylococcus aureus) [µg/mL] | MIC (Pseudomonas aeruginosa) [µg/mL] | MIC [2] [µg/mL] | SMILES | hemolysis at 512 ug/ml [1] [%] | Activity [3] |
| --- | --- | --- | --- | --- | --- | --- |
| 0.016 (≈ 0.0368 µM) | 0.004 (≈ 0.0092 µM) | 0.002 (≈ 0.0046 µM) | 0.004 (≈ 0.0092 µM) | CCCCc1ccc(CNCC2CCCC(CNCc3ccc(CCCC)cc3)C2)cc1 (configuration not stated) | 4 | – |
| 0.002 (≈ 0.0046 µM) | 0.016 (≈ 0.0368 µM) | 0.004 (≈ 0.0092 µM) | 0.008 (≈ 0.0184 µM) | CC(C)(C)c1ccc(CNCC2CCCC(CNCc3ccc(C(C)(C)C)cc3)C2)cc1 (configuration not stated) | 4 | – |
| > 250 | 0.025 (≈ 0.0639 µM) | 0.032 (≈ 0.0818 µM) | 0.065 (≈ 0.166 µM) | Clc1ccc(CNCC2CCCC(CNCc3ccc(Cl)cc3)C2)cc1 (configuration not stated) | – | Non-toxic |
| > 250 | > 250 | > 250 | > 250 | c1ccc(CNCC2CCCC(CNCc3ccccc3)C2)cc1 (configuration not stated) | – | – |
| > 250 | > 250 | 0.5 (≈ 1.43 µM) | 1 (≈ 2.85 µM) | Cc1ccc(CNCC2CCCC(CNCc3ccc(C)cc3)C2)cc1 (configuration not stated) | – | Non-toxic |
| > 250 | > 250 | 1 (≈ 2.85 µM) | 1 (≈ 2.85 µM) | Cc1cccc(CNCC2CCCC(CNCc3cccc(C)c3)C2)c1 (configuration not stated) | – | Non-toxic |
| > 250 | > 250 | 0.125 (≈ 0.319 µM) | 0.25 (≈ 0.639 µM) | Clc1cccc(CNCC2CCCC(CNCc3cccc(Cl)c3)C2)c1 (configuration not stated) | – | Non-toxic |
| > 250 | > 250 | 0.125 (≈ 0.33 µM) | > 250 | Cc1ccc(CNCC2CCCC(CNCc3ccc(C)c(C)c3)C2)cc1C (configuration not stated) | – | Non-toxic |
| 0.016 (≈ 0.0393 µM) | > 250 | 0.016 (≈ 0.0393 µM) | 0.016 (≈ 0.0393 µM) | CCCc1ccc(CNCC2CCCC(CNCc3ccc(CCC)cc3)C2)cc1 (configuration not stated) | 4 | – |
| 0.001 (≈ 0.00225 µM) | 0.01 (≈ 0.0225 µM) | – | 0.02 (≈ 0.045 µM) | CN(C)[C@@H]1C(O)=C(C(N)=O)C(=O)[C@@]2(O)C(O)=C3C(=O)c4c(O)cccc4[C@@](C)(O)[C@H]3C[C@@H]12 [TETRACYCLINE] | – | – |
